Data set [1] in a line: Permeability of the compound. To be noted: not told; read-out: permeability. It is filed as ADME.
The subject of the next data set is P-gp. In words: Efflux ratio in P-gp (unknown origin) mediated drug transport. In kind it is ADME. To be noted: human, not told.
Data set [2] in a line: Kinetic solubility of the compound in isotonic buffer at pH 7.4. In kind it is physicochemical. To be noted: read-out: Kinetic_solubility.
For data set [3], the species on record is Homo sapiens. The experiment in a line: Selectivity ratio of IC50 for wild type LRRK2 (unknown origin) to IC50 for LRRK2 G2019S mutant (unknown origin). The essentials: (§1)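 HTRF assay with GST-LRRK2 (G2019S or wild type) measuring inhibition of LRRKtide phosphorylation. Biotinylated LRRKtide substrate; detection with Eu(K)-labelled anti-phospho-Moesin antibody plus streptavidin-XL665, read at 620 and 665 nm. Ratio taken as wild-type IC50 over G2019S IC50.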

The target of data set [4] is Leucine-rich repeat serine/threonine-protein kinase 2 (Homo sapiens, UniProt Q5S007). In words: Inhibition of wild type LRRK2 (unknown origin) by TR-FRET assay. In a few lines:
as §1

In data set [5] the target is T1, Leucine-rich repeat serine/threonine-protein kinase 2 (Homo sapiens, UniProt Q5S007, G2019S). In words: Inhibition of LRRK2 G2019S mutant (unknown origin) by TR-FRET assay. The essentials:
as §1

Data set [6] concerns the target Dual specificity protein kinase TTK (Homo sapiens) (UniProt P33981). In words: Inhibition of Ttk (unknown origin) at 1 uM. The essentials:
(§2)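 Single-point panel run by an outside contract lab: inhibition of each of 40 selected kinases measured at 1 µM test compound; percent inhibition reported.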

Data set [7] deals with Proto-oncogene tyrosine-protein kinase receptor Ret (Homo sapiens) (UniProt P07949). In words: Inhibition of Ret (unknown origin) at 1 uM. The essentials: as §2
Data set [8] has as its target Tyrosine-protein kinase SYK (Homo sapiens) (UniProt P43405). In words: Inhibition of Syk (unknown origin) at 1 uM. In a few lines: as §2
The target in data set [9] is Serine/threonine-protein kinase PLK1 (Homo sapiens) (UniProt P53350). The experiment in a line: Inhibition of PLK1 (unknown origin) at 1 uM. In a few lines:
as §2

In data set [10] the target is RAF proto-oncogene serine/threonine-protein kinase (Homo sapiens) (UniProt P04049). The experiment in a line: Inhibition of Raf1 (unknown origin) at 1 uM. The essentials: as §2
The target of data set [11] is Phosphatidylinositol 4,5-bisphosphate 3-kinase catalytic subunit alpha isoform (Homo sapiens) (UniProt P42336). The experiment in a line: Inhibition of PIK3CA (unknown origin) at 1 uM. In a few lines: as §2
Data set [12] is filed under the species Homo sapiens. The experiment in a line: Inhibition of MAPK (unknown origin) at 1 uM. In a few lines:
as §2

Data set [13] has as its target Platelet-derived growth factor receptor alpha (Homo sapiens) (UniProt P16234). The experiment in a line: Inhibition of PDGFRalpha (unknown origin) at 1 uM. The essentials: as §2
Data set [14] addresses Tyrosine-protein kinase JAK1 (Homo sapiens) (UniProt P23458). The experiment in a line: Inhibition of Jak1 (unknown origin) at 1 uM. In a few lines:
as §2

The target in data set [15] is Receptor-type tyrosine-protein kinase FLT3 (Homo sapiens) (UniProt P36888). The experiment in a line: Inhibition of Flt3 (unknown origin) at 1 uM. The essentials:
as §2

The target of data set [16] is Glycogen synthase kinase-3 beta (Homo sapiens) (UniProt P49841). In words: Inhibition of GSK3beta (unknown origin) at 1 uM. In a few lines:
as §2

Data set [17] concerns the target Receptor tyrosine-protein kinase erbB-4 (Homo sapiens) (UniProt Q15303). In words: Inhibition of ErbB4 (unknown origin) at 1 uM. In a few lines: as §2
The target in data set [18] is Serine/threonine-protein kinase Chk1 (Homo sapiens) (UniProt O14757). The experiment in a line: Inhibition of Chek1 (unknown origin) at 1 uM. In a few lines: as §2
Data set [19] deals with Macrophage colony-stimulating factor 1 receptor (Homo sapiens) (UniProt P07333). In words: Inhibition of CSF1R (unknown origin) at 1 uM. The essentials:
as §2

In data set [20] the target is Cyclin-dependent kinase 5/CDK5 activator 1 (Homo sapiens) (UniProt Q00535+Q15078). The experiment in a line: Inhibition of CDK5/p25 (unknown origin) at 1 uM. In kind it is protein-complex assay. The essentials: as §2
Cyclin-dependent kinase 5/CDK5 activator 1 (Homo sapiens), sequence (Q00535 whole entry): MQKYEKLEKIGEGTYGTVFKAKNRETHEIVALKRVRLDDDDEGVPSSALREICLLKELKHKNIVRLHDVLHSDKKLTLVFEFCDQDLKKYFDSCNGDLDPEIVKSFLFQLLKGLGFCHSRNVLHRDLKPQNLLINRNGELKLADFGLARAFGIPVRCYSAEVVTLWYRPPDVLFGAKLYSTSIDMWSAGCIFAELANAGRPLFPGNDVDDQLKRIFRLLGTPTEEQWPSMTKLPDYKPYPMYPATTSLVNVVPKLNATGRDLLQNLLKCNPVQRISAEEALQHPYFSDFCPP
Cyclin-dependent kinase 5/CDK5 activator 1 (Homo sapiens), sequence (Q15078 99-307 partner limits assumed): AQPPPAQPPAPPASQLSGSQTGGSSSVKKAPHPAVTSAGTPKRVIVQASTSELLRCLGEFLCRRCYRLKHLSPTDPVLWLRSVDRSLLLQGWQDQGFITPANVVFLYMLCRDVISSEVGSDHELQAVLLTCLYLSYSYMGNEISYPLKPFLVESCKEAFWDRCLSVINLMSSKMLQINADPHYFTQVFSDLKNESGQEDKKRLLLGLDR
The target of data set [21] is Cyclin-dependent kinase 1/cyclin B1 (Homo sapiens) (UniProt P06493+P14635). The experiment in a line: Inhibition of CDK1/Cyclin B (unknown origin) at 1 uM. In kind it is protein-complex assay. The essentials: as §2
The target of data set [22] is RAC-alpha serine/threonine-protein kinase (Homo sapiens) (UniProt P31749). The experiment in a line: Inhibition of Akt1 (unknown origin) at 1 uM. The essentials: as §2
RAC-alpha serine/threonine-protein kinase (Homo sapiens), sequence (P31749 whole entry): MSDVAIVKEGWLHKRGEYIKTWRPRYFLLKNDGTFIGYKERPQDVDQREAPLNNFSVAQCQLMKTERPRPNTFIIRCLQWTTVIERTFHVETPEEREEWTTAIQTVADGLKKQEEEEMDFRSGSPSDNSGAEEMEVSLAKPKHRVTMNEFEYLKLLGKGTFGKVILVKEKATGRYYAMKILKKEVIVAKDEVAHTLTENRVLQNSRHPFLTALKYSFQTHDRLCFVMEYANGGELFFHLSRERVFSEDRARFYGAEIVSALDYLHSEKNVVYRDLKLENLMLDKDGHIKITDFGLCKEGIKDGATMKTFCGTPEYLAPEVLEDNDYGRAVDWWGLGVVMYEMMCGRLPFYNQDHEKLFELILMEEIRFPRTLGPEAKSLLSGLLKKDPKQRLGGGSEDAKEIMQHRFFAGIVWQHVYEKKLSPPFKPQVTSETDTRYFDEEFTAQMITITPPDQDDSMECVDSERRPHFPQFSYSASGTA
Data set [23] concerns the target Aurora kinase A (Homo sapiens) (UniProt O14965). The experiment in a line: Inhibition of Aurora A (unknown origin) at 1 uM. In a few lines: as §2
Data set [24] concerns the target Tyrosine-protein kinase ABL1 (Homo sapiens) (UniProt P00519). In words: Inhibition of Abl1 (unknown origin) at 1 uM. The essentials: as §2
For data set [25], the system named is Liver microsomes. The experiment in a line: Metabolic stability in human liver microsomes. In kind it is ADME, Microsome.
Data set [26] concerns Liver microsomes. In words: Metabolic stability in rat liver microsomes after 30 mins. It is filed as ADME, Microsome. To be noted: 0.5 h. In a few lines:
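Compound incubated with NADPH-supplemented rat liver microsomes at 37 °C for 30 min; parent consumption and sulfoxide/sulfone metabolite formation monitored.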

For data set [27], the target named is T1, Leucine-rich repeat serine/threonine-protein kinase 2. The experiment in a line: Inhibition of LRRK2 G2019S mutant (unknown origin) transfected in HEK293 cells assessed decrease in S935 autophosphorylation. In kind it is cell-based. In a few lines: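 HEK293 cells stably transfected with LRRK2 G2019S; kinase inhibition read as decrease in LRRK2 S935 phosphorylation.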

≈ marks a conversion by molar mass, not a printed value. A value given as a limit tells only on which side of the number the result lay.

Leucine-rich repeat serine/threonine-protein kinase 2 (Homo sapiens, UniProt Q5S007), sequence (Q5S007 whole entry): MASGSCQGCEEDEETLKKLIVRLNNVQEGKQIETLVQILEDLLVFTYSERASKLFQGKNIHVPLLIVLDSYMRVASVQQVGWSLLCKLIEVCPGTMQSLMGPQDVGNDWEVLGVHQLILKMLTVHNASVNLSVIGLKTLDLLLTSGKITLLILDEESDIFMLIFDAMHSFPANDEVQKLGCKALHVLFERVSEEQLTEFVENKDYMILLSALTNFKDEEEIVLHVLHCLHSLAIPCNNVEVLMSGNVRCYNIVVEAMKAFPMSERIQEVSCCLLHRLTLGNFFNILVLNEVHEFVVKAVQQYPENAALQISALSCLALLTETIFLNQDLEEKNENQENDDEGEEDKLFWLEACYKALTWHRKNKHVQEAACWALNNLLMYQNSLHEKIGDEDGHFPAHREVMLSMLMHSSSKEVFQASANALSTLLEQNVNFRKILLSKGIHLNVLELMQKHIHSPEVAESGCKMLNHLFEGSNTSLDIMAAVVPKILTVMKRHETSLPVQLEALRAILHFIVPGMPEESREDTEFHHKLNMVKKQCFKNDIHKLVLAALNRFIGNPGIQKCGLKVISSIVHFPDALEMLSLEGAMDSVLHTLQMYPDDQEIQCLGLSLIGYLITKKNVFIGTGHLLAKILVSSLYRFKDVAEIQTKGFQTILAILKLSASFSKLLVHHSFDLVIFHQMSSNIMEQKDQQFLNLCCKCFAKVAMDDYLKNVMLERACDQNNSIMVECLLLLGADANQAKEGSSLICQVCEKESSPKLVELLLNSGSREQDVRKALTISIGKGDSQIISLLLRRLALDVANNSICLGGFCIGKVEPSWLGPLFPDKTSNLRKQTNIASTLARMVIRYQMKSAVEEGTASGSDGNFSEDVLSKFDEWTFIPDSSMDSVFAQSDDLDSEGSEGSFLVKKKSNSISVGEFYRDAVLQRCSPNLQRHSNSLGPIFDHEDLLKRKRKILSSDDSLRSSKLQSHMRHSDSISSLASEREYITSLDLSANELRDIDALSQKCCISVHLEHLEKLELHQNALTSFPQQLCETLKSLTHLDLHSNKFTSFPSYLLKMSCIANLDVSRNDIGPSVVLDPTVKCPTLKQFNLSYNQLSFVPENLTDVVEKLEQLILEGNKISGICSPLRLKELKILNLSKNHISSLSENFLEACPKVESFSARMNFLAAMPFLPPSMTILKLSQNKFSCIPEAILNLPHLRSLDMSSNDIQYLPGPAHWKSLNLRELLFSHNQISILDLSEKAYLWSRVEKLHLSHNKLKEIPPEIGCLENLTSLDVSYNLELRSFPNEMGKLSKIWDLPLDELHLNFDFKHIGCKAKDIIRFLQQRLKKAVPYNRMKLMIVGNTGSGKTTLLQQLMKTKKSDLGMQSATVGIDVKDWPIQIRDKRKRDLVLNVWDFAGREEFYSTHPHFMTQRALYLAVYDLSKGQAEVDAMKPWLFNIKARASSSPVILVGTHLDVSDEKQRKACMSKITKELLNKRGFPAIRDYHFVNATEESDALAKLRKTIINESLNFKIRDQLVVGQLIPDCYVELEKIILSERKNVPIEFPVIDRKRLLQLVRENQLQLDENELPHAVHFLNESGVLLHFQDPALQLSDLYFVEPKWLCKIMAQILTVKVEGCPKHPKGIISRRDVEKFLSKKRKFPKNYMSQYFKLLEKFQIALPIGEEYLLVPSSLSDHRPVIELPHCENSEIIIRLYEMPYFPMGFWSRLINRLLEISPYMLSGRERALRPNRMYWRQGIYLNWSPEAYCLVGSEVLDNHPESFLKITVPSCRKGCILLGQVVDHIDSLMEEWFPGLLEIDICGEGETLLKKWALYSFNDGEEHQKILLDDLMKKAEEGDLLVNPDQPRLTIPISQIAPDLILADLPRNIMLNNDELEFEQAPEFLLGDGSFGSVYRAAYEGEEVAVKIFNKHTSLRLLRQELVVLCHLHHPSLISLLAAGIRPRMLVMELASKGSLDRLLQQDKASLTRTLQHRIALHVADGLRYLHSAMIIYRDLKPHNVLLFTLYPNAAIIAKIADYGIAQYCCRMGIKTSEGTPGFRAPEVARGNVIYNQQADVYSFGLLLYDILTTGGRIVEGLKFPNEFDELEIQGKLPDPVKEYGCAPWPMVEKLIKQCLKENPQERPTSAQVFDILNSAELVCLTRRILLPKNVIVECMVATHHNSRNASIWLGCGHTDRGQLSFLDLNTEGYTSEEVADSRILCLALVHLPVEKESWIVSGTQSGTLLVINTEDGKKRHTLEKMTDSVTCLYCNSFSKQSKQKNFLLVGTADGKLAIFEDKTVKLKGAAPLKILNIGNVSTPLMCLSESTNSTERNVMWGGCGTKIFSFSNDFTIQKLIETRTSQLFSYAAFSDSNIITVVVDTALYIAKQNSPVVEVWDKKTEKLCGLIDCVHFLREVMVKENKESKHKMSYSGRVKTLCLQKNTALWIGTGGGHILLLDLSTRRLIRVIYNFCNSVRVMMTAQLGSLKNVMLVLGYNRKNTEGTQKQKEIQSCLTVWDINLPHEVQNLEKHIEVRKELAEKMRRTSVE
T1 sequence (Q5S007 whole entry G2019S): as the sequence (Q5S007 whole entry) above, with G2019S counted along it
Receptor-type tyrosine-protein kinase FLT3 (Homo sapiens), sequence (P36888 whole entry): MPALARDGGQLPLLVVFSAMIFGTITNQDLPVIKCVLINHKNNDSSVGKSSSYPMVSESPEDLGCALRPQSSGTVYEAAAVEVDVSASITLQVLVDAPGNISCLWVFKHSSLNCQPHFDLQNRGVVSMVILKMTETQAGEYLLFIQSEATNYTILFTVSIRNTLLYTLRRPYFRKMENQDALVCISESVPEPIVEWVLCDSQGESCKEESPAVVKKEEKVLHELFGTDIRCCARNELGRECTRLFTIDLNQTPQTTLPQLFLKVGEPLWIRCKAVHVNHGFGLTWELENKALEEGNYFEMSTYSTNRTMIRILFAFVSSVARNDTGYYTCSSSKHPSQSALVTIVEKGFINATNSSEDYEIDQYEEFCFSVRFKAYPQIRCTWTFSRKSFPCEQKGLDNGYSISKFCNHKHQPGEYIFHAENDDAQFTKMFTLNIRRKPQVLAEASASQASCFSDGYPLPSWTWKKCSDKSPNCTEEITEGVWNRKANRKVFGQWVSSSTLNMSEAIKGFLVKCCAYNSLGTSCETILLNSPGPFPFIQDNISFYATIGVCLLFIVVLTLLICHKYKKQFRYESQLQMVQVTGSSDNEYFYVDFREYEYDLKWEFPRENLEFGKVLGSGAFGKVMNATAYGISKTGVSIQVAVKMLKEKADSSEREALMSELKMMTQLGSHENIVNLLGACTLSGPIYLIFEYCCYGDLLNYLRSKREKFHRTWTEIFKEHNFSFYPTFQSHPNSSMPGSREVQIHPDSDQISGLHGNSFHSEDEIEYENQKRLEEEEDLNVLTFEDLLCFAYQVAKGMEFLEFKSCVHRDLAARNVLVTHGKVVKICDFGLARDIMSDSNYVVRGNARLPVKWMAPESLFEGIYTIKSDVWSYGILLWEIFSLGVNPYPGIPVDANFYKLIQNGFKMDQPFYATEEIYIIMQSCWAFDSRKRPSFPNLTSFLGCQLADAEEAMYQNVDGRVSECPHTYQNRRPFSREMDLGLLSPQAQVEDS
Aurora kinase A (Homo sapiens), sequence (O14965 whole entry): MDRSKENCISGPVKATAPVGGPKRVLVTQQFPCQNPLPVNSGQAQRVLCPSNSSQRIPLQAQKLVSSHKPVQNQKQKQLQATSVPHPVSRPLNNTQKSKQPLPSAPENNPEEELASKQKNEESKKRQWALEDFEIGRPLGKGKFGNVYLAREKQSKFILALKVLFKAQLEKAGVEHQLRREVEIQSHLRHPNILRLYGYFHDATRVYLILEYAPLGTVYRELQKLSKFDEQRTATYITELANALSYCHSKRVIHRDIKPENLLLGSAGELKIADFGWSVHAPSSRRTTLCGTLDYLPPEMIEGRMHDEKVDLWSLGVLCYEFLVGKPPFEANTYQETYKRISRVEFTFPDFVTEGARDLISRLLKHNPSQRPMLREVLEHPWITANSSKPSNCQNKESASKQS

Consider `COC(=O)C(C)Sc1ccc2nnc(-c3cccs3)n2n1` (configuration not stated), for which the Papp in data set [1] was found to be 28 ×10⁻⁶ cm/s. Besides, in the data set on P-gp, the efflux ratio was determined as 0.8. In [2], the solubility kinetic is 72 µM (≈ 23.1 µg/mL). In addition, the Ratio IC50 in the data set listed under Homo sapiens [3] is 2.7. Also, the IC50 was 0.535 µM in [4] and 0.2 µM in data set [5].
Turning to `FC(F)(F)c1cccc(Sc2ccc3nnc(-c4ccccc4)n3n2)c1`, the inhibition in [6], in data set [7], in [8], in [9], in data set [10] and in [11] was less than 18% in each case. The inhibition (in the data set filed under Homo sapiens [12]; in data set [13]; in data set [14]; in [15]; in data set [16]; in data set [17]) was less than 18% in each case. The inhibition in data set [18], in data set [19], in [20], in [21], in [22] and in data set [23] was less than 18% throughout. The inhibition in [24] was less than 18%. For the same compound, the figures for the Stability result in the data set on Liver microsomes [25] and in the data set with Liver microsomes [26] were “Stable” and “Unstable”, respectively. Moreover, the Papp in data set [1] worked out at 2.1 ×10⁻⁶ cm/s. Besides, in data set [2], the solubility kinetic was 9 µM (≈ 3.35 µg/mL). Besides, the Ratio IC50 in the data set listed under Homo sapiens [3] is 4.8. Further, the results for the IC50 in data set [4] and in data set [5] were 0.242 µM and 0.05 µM, respectively.
Turning to `FC(F)(F)c1cccc(Sc2ccc3nnc(-c4cccs4)n3n2)c1`, the IC50 worked out at 1.66 µM in data set [27], 0.075 µM in data set [4] and 0.023 µM in data set [5]. Further, the solubility kinetic in data set [2] came out at 8 µM (≈ 3.03 µg/mL). Moreover, in the data set listed under Homo sapiens [3], the Ratio IC50 came to 3.3.

These data come from ChEMBL document CHEMBL2346543, “Triazolopyridazine LRRK2 kinase inhibitors” (Bioorg Med Chem Lett, 2013).
